Screens deposited in PubChem BioAssay by Johns Hopkins Ion Channel Center.
Only some compounds are listed: those with a hit (about 3.5% of all), similar ones and a draw of the others.
RGS4 inh = RGS4 inhibitors, primary screen, cell-based, HEK293 M3R inducible RGS4, calcium flux | Regulator of G-protein signaling 4 (Homo sapiens), P49798 | Fluo-4 calcium flux; stronger effect = higher value; triggered by carbachol at its EC20 | B-score at 10 µM | 0.45% of 310,000 active;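 active = B-score, a plate-corrected calcium signal, over three deviations above library mean, with baseline fluorescence within five deviations of library mean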;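 note: RGS4 expression induced by doxycycline in cells with stable M3 receptor; B-score is computed from the integrated fluorescence ratio over baseline after carbachol; higher B-score means a larger calcium signal and so more RGS4 inhibition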
Target sequence (P49798 whole entry, looked up): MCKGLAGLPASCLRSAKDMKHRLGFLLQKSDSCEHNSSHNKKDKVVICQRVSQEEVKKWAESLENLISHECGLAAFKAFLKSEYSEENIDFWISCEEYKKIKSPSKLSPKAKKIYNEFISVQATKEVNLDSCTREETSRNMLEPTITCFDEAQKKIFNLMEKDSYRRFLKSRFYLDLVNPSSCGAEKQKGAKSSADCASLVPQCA
MrgX1 antag = antagonists of human MrgX1 receptor, primary screen, HEK293 cells, Fluo-4 calcium flux; BAM8-22 antagonism; stronger effect = lower value; AID 588676, 2011; 1.3% of 310,000 active; B-score at 10 µM; Mas-related G-protein coupled receptor member X1 (Homo sapiens), Q96LB2;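 active = calcium-response B-score plate-corrected more than 3 library SD below zero, starting fluorescence within 5 deviations, no agonist response on first addition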;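 note: peak minus trough fluorescence over baseline after final BAM8-22 challenge near maximal dose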
Target sequence (Q96LB2 whole entry, looked up): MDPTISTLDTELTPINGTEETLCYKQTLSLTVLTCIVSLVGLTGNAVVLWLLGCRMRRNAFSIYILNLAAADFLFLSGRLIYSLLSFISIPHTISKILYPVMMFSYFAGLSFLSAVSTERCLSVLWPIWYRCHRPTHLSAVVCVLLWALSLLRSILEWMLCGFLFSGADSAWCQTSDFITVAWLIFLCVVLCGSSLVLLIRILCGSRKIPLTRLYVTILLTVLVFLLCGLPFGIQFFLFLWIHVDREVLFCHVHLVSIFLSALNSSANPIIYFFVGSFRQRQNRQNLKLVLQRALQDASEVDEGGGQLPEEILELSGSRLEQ
MrgX1 PAM = positive allosteric modulators of MrgX1, primary screen, HEK293 cells, Fluo-4 calcium flux. Mas-related G-protein coupled receptor member X1 (Homo sapiens), Q96LB2. FDSS; stronger effect = higher value. B-score at 10 µM. 0.63% of 310,000 active. AID 588675, 2011;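 active = plate-corrected calcium response at least 3 library SD above typical, normal starting fluorescence, not activating the receptor alone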;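 note: compound read alongside a low EC10 to EC30 dose of BAM8-22 agonist; peak minus trough fluorescence over baseline measured at the second addition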
MrgX1 ag = agonists of human MrgX1 receptor, primary screen, HEK293 cells, Fluo-4 calcium flux; Mas-related G-protein coupled receptor member X1 (Homo sapiens), Q96LB2; B-score at 10 µM; 0.44% of 310,000 active; Fluo-4 calcium fluorescence, agonist mode; stronger effect = higher value;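 active = calcium response B-score plate-corrected fluorescence ratio at least 3 library SD, with starting fluorescence B-score inside 5 SD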
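Material: HEK293 cells stably expressing human MrgX1 receptor | Quantity: 15,000 cells per well | Times: Cells plated overnight, dye loaded 0.5 h 37 °C, 0.5 h room temperature | Measured by: Kinetic Fluo-4 NW fluorescence of intracellular calcium | Control set: Positive and negative controls per plate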
RGS4 act = RGS4 potentiators or activators, primary screen, cell-based, HEK293 M3R inducible RGS4, calcium flux. carbachol calcium flux Fluo4; stronger effect = lower value. B-score at 10 µM. 0.92% of 310,000 active. AID 463111, 2010;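 active = B-score of the integrated calcium signal more than 4 SD below the library mean, with starting fluorescence not abnormally high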;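 note: negative B-score means reduced calcium response which marks RGS4 activation or potentiation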
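Test system: HEK293 cells with stable M3R and inducible RGS4; also added: carbachol at ECmax as muscarinic agonist stimulus; schedule: dye loading 30 min 37 °C, buffer rest 30 min RT; technique: kinetic calcium fluorescence imaging with Fluo4-AM dye, 2 µM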
RGS4 act valid = reduced carbachol calcium response, RGS4-induced M3R cells, confirmation, RGS4 activator project, cell-based, HEK293 M3R/RGS4 inducible, calcium flux, duplicate; inhibition, % at 10 µM; carbachol calcium flux Fluo4; shares compounds with RGS4 act; 89% of 1,100 active;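 active = inhibition above 3 SD of the buffer control wells, cut at about 41% in these data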;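 note: signal is the integrated peak-minus-minimum Fluo4 fluorescence over baseline ratio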
M3R Ca counter = counter-screen for RGS4 activators: effect in non-induced cells. shares compounds with RGS4 act. HEK293 M3R non-induced RGS4, Fluo4 calcium flux; after carbachol challenge at its EC90. inhibition, % at 10 µM. 82% of 1,100 active;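 active = inhibition exceeding 3 SD of buffer-only control wells, cut at about 26% in these data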;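 note: percent drop in integrated peak-minus-baseline over baseline Fluo4 ratio after carbachol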
The depositor's hits bear a star; i = inactive; · = no result shown.

SMILES | RGS4 inh | MrgX1 antag | MrgX1 PAM | MrgX1 ag | RGS4 act | RGS4 act valid | M3R Ca counter
O=C(N/N=C/c1ccccc1Br)c1ccc(CSc2cccc3cccnc23)cc1 | i | i | i | i | i | · | ·
Cc1cc(OCC(=O)Nc2ccc(N3CCN(C(=O)c4ccco4)CC3)cc2)cc(C)c1Cl | i | i | i | i | i | · | ·
Cc1ccc(/C=C/S(=O)(=O)Nc2ccc(C)cc2)cc1 | i | i | i | i | -9.8* | 90* | 44*
CCOC(=O)c1c(-c2ccccc2)csc1NC(=O)c1nn(CC)cc1Br | i | i | i | i | -7.6* | 80* | 0
CC(C)Cc1nnc(NC(=O)CCC(=O)NC2CC2)s1 | i | i | i | i | i | · | ·
C[n+]1cccc(O)c1SCc1ccccc1 | i | i | i | i | i | · | ·
O=C(NCCc1ccccc1)C(c1cccs1)N(C(=O)CCl)c1ccc(Cl)cc1 (centres undefined) | i | i | i | i | -8.1* | 50* | 0
CCOC(=O)c1c(S(=O)(=O)NCC(=O)Nc2ccc(F)cc2F)c(C)n(C)c1C | i | i | i | i | i | · | ·
COc1ccc(-c2cc(C(=O)N3CCN(c4ccccc4F)CC3)c3ccccc3n2)c(OC)c1 | i | i | i | i | -8.4* | 56* | 0
CC(C)Cn1c(-c2ccc(F)cc2)n[nH]c1=S | i | i | i | i | -8.5* | 62* | 84*
O=C(CSc1nncn1-c1cccnc1)N(c1ccccc1)c1ccccc1 | i | i | i | i | i | · | ·
COc1ncnc2sc(-c3ccccc3)cc12 | i | i | i | i | i | · | ·
CCOC(=O)c1cc2sc(C)cc2n1CCCN1C(=O)c2ccccc2C1=O | i | i | i | i | -7.8* | 90* | 42*
Cc1cc(N2CCCCC2)nc2ccccc12 | i | i | i | i | i | · | ·
CC1=C(C(=O)Nc2ccccc2)C(c2cccnc2)n2ncnc2N1 (centres undefined) | i | i | i | i | i | · | ·
CC(C)=CCc1c(O)ccc2c1OC(c1ccc(O)c(O)c1)CC2=O (centres undefined) | i | i | i | i | -8.7* | 93* | 78*
c1ccc(COc2ccc(CNCc3cccnc3)cc2)cc1 | i | i | i | i | -13* | 84* | 42*
Cc1cc(NC(=O)CSCC(=O)N(C)Cc2ccc(Cl)cc2Cl)no1 | i | i | i | i | i | · | ·
CCCc1nc2ccccc2c(C(=O)OCC(=O)N2CCc3ccccc32)c1CC | i | i | i | i | -8.6* | 84* | 84*
Cc1cccc2c1Sc1ccc(Cl)cc1CC2N1CCNCC1 (centres undefined) | i | i | i | i | -7.6* | 93* | 96*
OC1(C#CCCN2CCCCC2)c2ccccc2-c2ccccc21 | i | i | i | i | -8.7* | 92* | 60*
Cc1cc(N/N=C/c2ccccc2)nc(NCc2ccccc2)n1 | i | i | i | i | i | · | ·
N#Cc1c(N2CCN(C(=O)c3ccccc3)CC2)nc(-c2ccccc2)c2c1CCCC2 | i | i | i | i | -7.9* | 90* | 54*
CC(C)NC(=O)COC(=O)Cn1[nH]c(=O)c2ccccc2c1=O | i | i | i | i | i | · | ·
CC(C)N(CC#CC(O)(c1ccccc1)c1ccccc1)CCO | i | i | i | i | -8.6* | 91* | 52*
SMILES | RGS4 inh | MrgX1 antag | MrgX1 PAM | MrgX1 ag | RGS4 act | RGS4 act valid | M3R Ca counter
O=C1CCCN1S(=O)(=O)c1ccccc1 | i | i | i | i | -7.9* | 50* | 0
C/C(=C\C=C(C#N)C#N)c1cc(C#N)c(N)o1 | i | · | · | · | -8.3* | 62* | 57*
CN1CCCC(CC2Oc3ccccc3Sc3ccccc32)C1 (centres undefined) | i | i | i | i | -9.1* | 93* | 92*
O=C(O)c1cnn(-c2nc(-c3cccc([N+](=O)[O-])c3)cs2)c1C(F)(F)F | i | i | i | i | i | · | ·
O=C(N=C1SC2CS(=O)(=O)CC2N1c1ccc(Cl)c(Cl)c1)C1CCCO1 (centres undefined) | i | i | i | i | i | · | ·
Cc1nn(Cc2ccc(C(=O)Nc3ccc(C(=O)OC(C)C)cc3)o2)c(C)c1Cl | i | i | i | i | -9.6* | 92* | 79*
CC1CCCN(C(=O)COC(=O)c2cc(-c3cccs3)nn2-c2ccccc2)C1 (centres undefined) | i | i | i | i | -10* | 92* | 70*
CC(O)(C#CCN1CCCCCC1)c1ccccc1 (centres undefined) | i | i | i | i | -9.8* | 66* | 84*
O=C(NCCCC1CCCC1)C1CCC(=O)N(Cc2cccc(C(F)(F)F)c2)C1 (centres undefined) | i | i | i | i | i | · | ·
CCOC(=O)N1CCN(c2cc(=O)n(-c3cccc(Br)c3)c(=O)[nH]2)CC1 | i | i | i | i | i | · | ·
O=C(NCC1CCN(c2ccc(S(=O)(=O)N3CCOCC3)cc2)CC1)c1ccc(Cl)cc1 | i | i | i | i | -11* | 92* | 81*
C/C(=N\NC(=O)c1cccc(S(=O)(=O)N2CCCC2)c1)c1ccc(OCC(=O)N(C)C)cc1 | i | i | i | i | i | · | ·
O=C(c1ccc(Cl)c(S(=O)(=O)N2CCCCCC2)c1)N1CCCC1 | i | i | i | i | i | · | ·
CN(C(=O)c1ccccc1OCc1ccc(Cl)cc1)c1ccccc1 | i | i | i | i | -9.2* | 92* | 93*
Cc1ccc(C(C)C)c(OCCCNCc2cccnc2)c1 | i | i | i | i | -8.7* | 92* | 60*
COCCNC(=S)Nc1ccc2nc(N3CCOCC3)cc(C)c2c1 | i | i | i | i | -11* | 0 | 0
O=C1c2ccccc2NC(c2ccc(-c3ccc(Br)cc3)o2)N1O (centres undefined) | i | i | i | i | i | · | ·
